Five compounds from ChEMBL document CHEMBL4152245, “Design, synthesis and biological evaluation of benzo[cd]indol-2(1H)-ones derivatives as BRD4 inhibitors” (Eur J Med Chem, 2018) can be followed below.

Data set [1] concerns the target T1, Bromodomain-containing protein 4 (Homo sapiens, UniProt O60885). Description: Inhibition of His-tagged BRD4 bromodomain-1 (unknown origin) expressed in Escherichia coli BL21(DE3) using SGRGK(Ac)-GG-K(Ac)-GLG-K(Ac)-GGA-K(Ac)-RHRKVGG-K-Biotin as substrate preincubated for 15 mins followed by substrate addition measured after 10 mins by Alphascreen assay. The method in brief:
(§1)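 His-tagged BRD4_BD1 purified by Ni-NTA, anion exchange and gel filtration, tag retained. Assay buffer: 20 mM HEPES pH 7.4, 0.1% BSA, 0.01% Triton X-100, 1 mM DTT. Protein preincubated with compound 15 min at room temperature, biotinylated tetra-acetyl peptide added for 10 min, then streptavidin donor and nickel chelate acceptor beads for 60 min. Compounds screened at 20 and 5 µM; IC50 from three independent experiments.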

Data set [2] has as its target T1, Bromodomain-containing protein 4. In words: Inhibition of His-tagged BRD4 bromodomain-1 (unknown origin) expressed in Escherichia coli BL21(DE3) at 20 uM using SGRGK(Ac)-GG-K(Ac)-GLG-K(Ac)-GGA-K(Ac)-RHRKVGG-K-Biotin as substrate preincubated for 15 mins followed by substrate addition measured after 10 mins by Alphascreen assay relative to control. The method in brief:
as §1
Background: Bead proximity is the source of the signal in Alpha formats.

For data set [3] the target is unchanged. Description: Inhibition of His-tagged BRD4 bromodomain-1 (unknown origin) expressed in Escherichia coli BL21(DE3) at 5 uM using SGRGK(Ac)-GG-K(Ac)-GLG-K(Ac)-GGA-K(Ac)-RHRKVGG-K-Biotin as substrate preincubated for 15 mins followed by substrate addition measured after 10 mins by Alphascreen assay relative to control. The method in brief:
as §1

For data set [4] the target is unchanged. In words: Binding affinity to His-tagged BRD4 bromodomain-1 (unknown origin) expressed in Escherichia coli BL21(DE3) assessed as change in melting temperature at 100 uM by SYPRO orange dye based thermal shift assay. The procedure, abridged:
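Buffer of 20 mM HEPES pH 7.4, 100 mM NaCl and 1 mM DTT, with 5× SYPRO Orange and 5 µM BRD4_BD1. Compound at 100 µM or 0.5% DMSO, DMSO matched across wells. Heated at 2.5 °C/min from 25 to 95 °C. Tm compared with the DMSO control.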

Data set [5] has as its system MV4-11. Description: Antiproliferative activity against human MV4-11 cells after 72 hrs by CellTiter-Glo luminescent assay. Type of data set: functional, cell-based. Conditions: MV4-11, 72 h. The procedure, abridged:
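MV4-11 cells in RPMI 1640 with 10% FBS and 1% penicillin/streptomycin, seeded at 1×10⁵/mL. Compounds or DMSO added about 1 h later, then incubated 72 h. Viability read by CellTiter-Glo luminescence. Each dilution point run in triplicate, averaged, and fitted for IC50.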
(ATP-based viability assays read luminescence as a measure of living cells.)

A further data set deals with HUVEC. Description: Antiproliferative activity against HUVEC after 72 hrs by CellTiter-Glo luminescent assay. Type of data set: cell-based. To be noted: human. The procedure, abridged: (§2)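 HUV-EC-C, MRC5, RPTEC, A549, MDA-MB-231 and 22Rv1 cells seeded at 3×10⁴/mL and exposed to serially diluted compounds or DMSO. Viability read by CellTiter-Glo luminescence. Each dilution point run in triplicate, averaged, and fitted.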

The next data set deals with MRC5. In words: Antiproliferative activity against human MRC5 cells after 72 hrs by CellTiter-Glo luminescent assay. Conditions: mrc5, 72 h. Format: cell-based. The procedure, abridged: as §2
The subject of another data set is RPTEC. In words: Antiproliferative activity against human RPTEC cells after 72 hrs by CellTiter-Glo luminescent assay. Type of data set: cell-based. The method in brief:
as §2

In the next data set the test system is MDA-MB-231. In words: Antiproliferative activity against human MDA-MB-231 cells after 72 hrs by CellTiter-Glo luminescent assay. Type of data set: functional, cell-based. The method in brief: as §2
A further data set deals with A549. In words: Antiproliferative activity against human A549 cells after 72 hrs by CellTiter-Glo luminescent assay. Type of data set: functional, cell-based. The procedure, abridged:
as §2

The next data set deals with CWR22R. Description: Antiproliferative activity against human 22Rv1 cells after 72 hrs by CellTiter-Glo luminescent assay. Type of data set: functional, cell-based. The method in brief:
as §2

In data set [6] the test system is MV4-11. Description: Cell cycle arrest in human MV4-11 cells assessed as accumulation at G1-phase after 24 hrs by propidium iodide staining based flow cytometry. Type of data set: functional.
Data set [7] has as its system MV4-11. Description: Cell cycle arrest in human MV4-11 cells assessed as accumulation at G1-phase at 5 uM after 24 hrs by propidium iodide staining based flow cytometry (reference value: 61.39 to 63.23%). Type of data set: functional. (In general: A flow cytometer gives signals particle by particle.)
Data set [8] relates to MV4-11. Description: Cell cycle arrest in human MV4-11 cells assessed as accumulation at G2-phase at 5 uM after 24 hrs by propidium iodide staining based flow cytometry (reference value: 7.76 to 8.93%). Format: functional.
The test system of data set [9] is MV4-11. Description: Cell cycle arrest in human MV4-11 cells assessed as accumulation at S-phase at 5 uM after 24 hrs by propidium iodide staining based flow cytometry (reference value: 28.91 to 29.71%). Type of data set: functional.
Data set [10] has as its system MV4-11. In words: Cell cycle arrest in human MV4-11 cells assessed as accumulation at G1-phase at 10 uM after 24 hrs by propidium iodide staining based flow cytometry (reference value: 61.39 to 63.23%). Type of data set: functional.
Data set [11] concerns MV4-11. In words: Cell cycle arrest in human MV4-11 cells assessed as accumulation at G2-phase at 10 uM after 24 hrs by propidium iodide staining based flow cytometry (reference value: 7.76 to 8.93%). Type of data set: functional.
The test system of data set [12] is MV4-11. In words: Cell cycle arrest in human MV4-11 cells assessed as accumulation at S-phase at 10 uM after 24 hrs by propidium iodide staining based flow cytometry (reference value: 28.91 to 29.71%). Type of data set: functional.
Data set [13] concerns MV4-11. Description: Cell cycle arrest in human MV4-11 cells assessed as accumulation at G1-phase at 20 uM after 24 hrs by propidium iodide staining based flow cytometry (reference value: 61.39 to 63.23%). Format: functional.
Data set [14] concerns MV4-11. Description: Cell cycle arrest in human MV4-11 cells assessed as accumulation at G2-phase at 20 uM after 24 hrs by propidium iodide staining based flow cytometry (reference value: 7.76 to 8.93%). Format: functional.
Data set [15] deals with MV4-11. In words: Cell cycle arrest in human MV4-11 cells assessed as accumulation at S-phase at 20 uM after 24 hrs by propidium iodide staining based flow cytometry (reference value: 28.91 to 29.71%). Format: functional.
Data set [16] concerns the target T1, Bromodomain-containing protein 4. Description: Inhibition of BRD4 in human MV4-11 cells assessed as downregulation of c-MYC mRNA expression after 6 hrs by RT-PCR analysis. Type of data set: cell-based. The method in brief:
(§3)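 MV4-11 cells at 5×10⁵/mL treated 6 h with various compound concentrations or DMSO. c-Myc, Bcl-2 and CDK6 transcripts quantified by qRT-PCR, normalized to B2M by the ΔΔCt method.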

The target is the same in data set [17]. In words: Inhibition of BRD4 in human MV4-11 cells assessed as downregulation of Bcl2 mRNA expression after 6 hrs by RT-PCR analysis. Type of data set: cell-based. The procedure, abridged:
as §3

For data set [18] the target is unchanged. Description: Inhibition of BRD4 in human MV4-11 cells assessed as downregulation of CDK6 mRNA expression after 6 hrs by RT-PCR analysis. Type of data set: cell-based. The procedure, abridged: as §3
Data set [19] has the same target. Description: Inhibition of BRD4 in human MV4-11 cells assessed as downregulation of c-MYC protein expression after 6 hrs by Western blot analysis. Format: cell-based. The procedure, abridged: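 MV4-11 cells at 5×10⁵/mL treated 6 h with various compound concentrations or DMSO. Immunoblotted with anti-c-Myc (1:1000, 4 °C overnight), then anti-rabbit secondary (1:10000, 1 h, room temperature).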

The target is the same in data set [20]. Description: Inhibition of BRD4 (unknown origin) by Alphascreen assay. The procedure, abridged:
as §1

SMILES strings stand for the structures. Activity calls are given as the source filed them. No cut-off for these calls is given here.

For orientation: IC50 means the concentration that gives 50% inhibition. High values mean a need for much substance, low ones inhibition by little substance. A word on the inhibition: it is the change of the read-out against control, counted positive when it falls. In general, ΔTm refers to the shift of the melting midpoint relative to a reference. For `CCN1C(=O)c2cccc3c(S(=O)(=O)N4CCCC4)ccc1c23`, the IC50 in data set [1] amounted to 6830 nM; with MV4-11 [5] it was 11.7 µM. The inhibition in data set [2] was 99%; in [3] it was 59%; in data set [16], “Dose-dependent effect”; in data set [17] it was “Dose-dependent effect”; in data set [18], “Dose-dependent effect”; in [19], “Dose-dependent effect”. Moreover, in [4], the ΔTm was determined as 3.4 °C. The Activity result in the data set on HUVEC is “Non-Toxic”; with MRC5 it was “Non-Toxic”; with RPTEC, “Non-Toxic”; in the data set on MV4-11 [6], “Dose-dependent effect”; in the data set on MV4-11 [7] it was 73%; with MV4-11 [8] it was 5.47%. Also, the Activity in the data set with MV4-11 [9] is given as 21.52%; with MV4-11 [10] it was 80.04%; in the data set on MV4-11 [11], 4%; with MV4-11 [12], 15.95%; in the data set on MV4-11 [13] it was 87.22%; in the data set with MV4-11 [14] it was 2.9%. In the data set on MV4-11 [15], the Activity is recorded as 9.88%. The outcome with MDA-MB-231, with A549 and in the data set with CWR22R was Active.

For the compound `CCN1C(=O)c2cccc3c(S(=O)(=O)N4CCC[C@@H]4C(=O)O)ccc1c23`, the IC50 in [1] amounted to 3020 nM. Moreover, the inhibition in data set [2] was 98%; in [3], 66%; in data set [16], “Dose-dependent effect”; in [17], “Dose-dependent effect”; in data set [18], “Dose-dependent effect”; in [19], “Dose-dependent effect”. For the same compound, the ΔTm in data set [4] was found to be 10.5 °C.

Consider `CCN1C(=O)c2cccc3c(S(=O)(=O)N4CCC[C@@H]4C(=O)NN)ccc1c23`, for which the midpoint of inhibition in data set [1], the IC50, lay at 1020 nM. Also, the inhibition was 100% in data set [2]; 93% in [3]; “Dose-dependent effect” in data set [16]; “Dose-dependent effect” in data set [17]; “Dose-dependent effect” in [18]; “Dose-dependent effect” in data set [19]. Also, the ΔTm in data set [4] was determined as 7.8 °C.

Compound `CCN1C(=O)c2cccc3c(S(=O)(=O)N4CCC[C@@H]4C(=O)Nc4ccccc4)ccc1c23` came in with an IC50 in data set [1] of 1430 nM. In addition, the inhibition in data set [2] stood at 100%; in data set [3] it was 87%. Besides, the ΔTm in data set [4] came to 13.9 °C.

In [20], `Cc1sc2c(c1C)C(c1ccc(Cl)cc1)=C[C@@H](CC(=O)OC(C)(C)C)c1nnc(C)n1-2` showed an IC50 of 77 nM.
